Like-named read-outs stand apart in the source and are kept apart here. Peptide text beside a SMILES is read from it. * marks the point of attachment. Cbz = O=C(OCc1ccccc1)*
What was measured:
[1] = system: alpha(2B) adrenoceptor; conditions: cited from earlier work
[2] = target: T1, human 20S proteasome (CT-L activity) (Homo sapiens, UniProt P28074)
[3] = target: human 20S proteasome (T-L activity) (Homo sapiens, UniProt Q99436); assay: Tryptic-like; format: biochemical; conditions: purified human 20S proteasome
[4] = target: T1, human 20S proteasome (CT-L activity); assay: IC50 pre- and post-centrifugation of palau’amine in reaction buffer; format: biochemical; conditions: 15,000g for 30 min, supernatant
How it was run: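 Test compound in reaction buffer was spun at 15000g for 30 min, and the IC50 was compared with that of unspun material. CT-L assay: 1 nM purified human 20S proteasome in 50 mM Tris-HCl pH 7.5 with 0.03% SDS and Suc-LLVY-AMC at its Km, at 37 °C. AMC fluorescence (ex 380/em 460 nm) was read each minute for 30 min, and the maximal rate gave activity.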

[5] = Aggregation assay; format: physicochemical; conditions: 1 to 10 µM
[6] = system: HeLa cells; assay: Accumulation of ubiquitinylated proteins, confocal microscopy; format: cell-based, human; conditions: 1.0 µM, 2 h, versus vehicle, p =0.001
[7] = pH of greater than seven; has been reported, no reference given; cited from earlier work
[8] = target: T1, human 20S proteasome (CT-L activity); assay: Chymotryptic-like; format: biochemical; conditions: purified human 20S proteasome

In the case of NC1=N[C@]23CCCN2C(=O)c2cc(Br)c(Br)n2[C@@H]3N1 (racemic) [(±) -2, ±-dibromophakellin], the “Activity against the alpha(2B) adrenoceptor” value [1] is listed as “agonist activity”.
In the case of NC[C@@H]1[C@H]2CN3C(=O)c4cccn4[C@@H]4NC(N)=N[C@@]43[C@@H]2[C@]2(N=C(N)N[C@H]2O)[C@H]1Cl.O=C(O)C(F)(F)F (racemic) [(±) - 1, palau’amine], the “CT-L proteolytic activity of 20S proteasome pre-washing” value ([2]; 1 µM MG-132, 1 µM epoxomicin, 10 µM palau’amine, 1 nM 20S) is reported as “complete abrogation”, the “Binding mechanism to the 20S proteasome” value ([2]; kinetic analysis and washing experiments) is reported as “irreversible-type” and the “CT-L proteolytic activity of 20S proteasome post-washing” value ([2]; washed with 500 volumes of reaction buffer) is reported as “complete abrogation”. The “Effect on T-L activity of the proteasome” value [3] was “did not affect”, the “Change in CT-L IC50 post-centrifugation versus pre-centrifugation” value [4] was “no significant change” and the Formation of aggregates [5] was “not to form aggregates”. For the same compound, the “Accumulation of ubiquitinylated proteins (ubiquitin-Alexa 546 red fluorescence)” value [6] was “robust increase” and the “Stability at pH greater than seven (reported)” value [7] was “unstable”.
For CC(C)C[C@@H](C=O)NC(=O)[C@H](CC(C)C)NC(=O)[C@H](CC(C)C)NC(=O)OCc1ccccc1 [MG-132, reference compound] (Cbz-Leu-Leu-Leu-aldehyde), the “CT-L proteolytic activity of 20S proteasome post-washing” value [2] was “almost completely restored” and the “CT-L proteolytic activity of 20S proteasome pre-washing” value [2] was “completely abrogated”.
With O=c1c2cc(Br)c(Br)n2cc2n1CCC2 [compound 4] the “Inhibition of the proteasome (all activities)” value [8] was “devoid of all activity”.

— publication PMC3367325 (Journal of Natural Products, 2012)
